Laboratory results published in ChEMBL document CHEMBL1177718, “Phosphoramidate ProTides of 2'-C-methylguanosine as highly potent inhibitors of hepatitis C virus. Study of their in vitro and in vivo properties” (J Med Chem, 2010).

Experiments:
[1] = Metabolic stability in cynomolgus monkey intestine S9 fraction assessed as compound remaining at 10 uM after 60 mins by HPLC analysis in absence of NADP; format: ADME, tissue-based, Macaca fascicularis; conditions: read-out: Stability
Method in brief: (§1)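 Liver or intestinal S9 at final 1 mg/mL in 50 mM potassium phosphate, with or without NADPH-regenerating system (1.3 mM NADP, 3.3 mM glucose-6-phosphate, 0.4 U/mL G6PDH, 3.3 mM MgCl₂); 10 min preincubation at 37 °C; compound at final 10 μM; samples at start and 60 min quenched in cold acetonitrile, centrifuged, HPLC; % parent remaining.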

[2] = Metabolic stability in human liver S9 fraction assessed as compound remaining at 10 uM after 60 mins by HPLC analysis in absence of NADP; format: ADME, subcellular; conditions: read-out: Stability; method in brief: as §1
[3] = Metabolic stability in rat liver S9 fraction assessed as compound remaining at 10 uM after 60 mins by HPLC analysis in absence of NADP; format: ADME, subcellular; conditions: read-out: Stability
Method in brief: (§2)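 Rat liver or intestinal S9 at 1 mg/mL final in 50 mM potassium phosphate, with or without NADPH-regenerating system (final 1.3 mM NADP, 3.3 mM glucose-6-phosphate, 0.4 U/mL G6P dehydrogenase, 3.3 mM MgCl2). Preincubated 10 min at 37 °C with shaking, started with compound at 10 μM final. Samples taken at 0 and 60 min, quenched in cold acetonitrile, centrifuged, and parent disappearance measured by HPLC.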

[4] = Metabolic stability in rat liver S9 fraction assessed as compound remaining at 10 uM after 60 mins by HPLC analysis in presence of NADP; format: ADME, subcellular; conditions: read-out: Stability; method in brief: as §2
[5] = Metabolic stability in rat intestine S9 fraction assessed as compound remaining at 10 uM after 60 mins by HPLC analysis in absence of NADP; format: ADME, tissue-based; conditions: read-out: Stability; method in brief: as §2
[6] = Metabolic stability in dog liver S9 fraction assessed as compound remaining at 10 uM after 60 mins by HPLC analysis in presence of NADP; format: ADME, subcellular, Canis lupus familiaris; conditions: read-out: Stability; method in brief: as §1
[7] = Metabolic stability in dog intestine S9 fraction assessed as compound remaining at 10 uM after 60 mins by HPLC analysis in presence of NADP; format: ADME, tissue-based, Canis lupus familiaris; conditions: read-out: Stability; method in brief: as §1
[8] = Metabolic stability in cynomolgus monkey liver S9 fraction assessed as compound remaining at 10 uM after 60 mins by HPLC analysis in presence of NADP; format: ADME, subcellular, Macaca fascicularis; conditions: read-out: Stability; method in brief: as §1
[9] = Metabolic stability in mouse plasma assessed as compound remaining at 1 ug/ml after 30 mins; format: ADME, cell-free; conditions: read-out: Stability
[10] = Metabolic stability in cynomolgus monkey liver S9 fraction assessed as compound remaining at 10 uM after 60 mins by HPLC analysis in absence of NADP; format: ADME, subcellular, Macaca fascicularis; conditions: read-out: Stability; method in brief: as §1
[11] = Metabolic stability in dog liver S9 fraction assessed as compound remaining at 10 uM after 60 mins by HPLC analysis in absence of NADP; format: ADME, subcellular, Canis lupus familiaris; conditions: read-out: Stability; method in brief: as §1
Hepatitis C virus = test: Antiviral activity against HCV1b infected in human HuH7 cells assessed as inhibition of viral replication after 48 hrs by luciferase reporter gene assay; format: functional, organism-based, Hepacivirus hominis; conditions: genotype 1b, Huh-7, 48 h
Method in brief: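 Huh7 cells carrying genotype 1b bicistronic subgenomic replicon, seeded 2 × 10⁴/well without G-418; compounds added 18-24 h later, 48 h exposure; 3× or 4× serial dilutions over 0.0001-10 μM in triplicate/quadruplicate; Renilla luciferase read-out versus untreated cells; EC₅₀ by four-parameter sigmoidal nonlinear regression; at least three independent assays.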

[12] = Metabolic stability in dog intestine S9 fraction assessed as compound remaining at 10 uM after 60 mins by HPLC analysis in absence of NADP; format: ADME, tissue-based, Canis lupus familiaris; conditions: read-out: Stability; method in brief: as §1
[13] = Cytotoxicity against human HuH7 cells after 72 hrs by celltiter-glo assay; format: cell-based, Huh-7
Method in brief: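 Replicon 1b Huh7 cells seeded 2 × 10⁴/well; after 24 h, 11 serial 2× dilutions from 100 μM (three repeats each) with no-compound control; 72 h at 37 °C, CO₂, log-phase growth; viability by CellTiter-Glo luminescence; CC₅₀ = concentration giving 50% signal.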

[14] = Metabolic stability in human liver S9 fraction assessed as compound remaining at 10 uM after 60 mins by HPLC analysis in presence of NADP; format: ADME, subcellular; conditions: read-out: Stability; method in brief: as §1
[15] = Metabolic stability in human intestine S9 fraction assessed as compound remaining at 10 uM after 60 mins by HPLC analysis in presence of NADP; format: ADME, tissue-based; conditions: read-out: Stability; method in brief: as §1
[16] = Metabolic stability in rat intestine S9 fraction assessed as compound remaining at 10 uM after 60 mins by HPLC analysis in presence of NADP; format: ADME, tissue-based; conditions: read-out: Stability; method in brief: as §2
[17] = Metabolic stability in cynomolgus monkey intestine S9 fraction assessed as compound remaining at 10 uM after 60 mins by HPLC analysis in presence of NADP; format: ADME, tissue-based, Macaca fascicularis; conditions: read-out: Stability; method in brief: as §1
[18] = Metabolic stability in human intestine S9 fraction assessed as compound remaining at 10 uM after 60 mins by HPLC analysis in absence of NADP; format: ADME, tissue-based; conditions: read-out: Stability; method in brief: as §1
[19] = Metabolic stability in rat plasma assessed as compound remaining at 1 ug/ml after 30 mins; format: ADME, cell-free; conditions: read-out: Stability
Method in brief: (§3)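 Duplicate incubations; compound at final 1 μg/mL in plasma preincubated and kept at […]; samples taken at 30 or 240 min, quenched with ice-cold acetonitrile, centrifuged, supernatant diluted with water; parent quantified by LC-MS/MS (Polar-RP column, formic acid water/acetonitrile gradient, positive ion mode); % remaining reported.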

[20] = Metabolic stability in dog plasma assessed as compound remaining at 1 ug/ml after 4 hrs; format: ADME, cell-free, Canis lupus familiaris; conditions: read-out: Stability; method in brief: as §3
Homo sapiens [21] = organism: Homo sapiens; test: Metabolic stability in human plasma assessed as compound remaining at 1 ug/ml after 30 mins
[22] = Metabolic stability in dog plasma assessed as compound remaining at 1 ug/ml after 30 mins; format: ADME, cell-free, Canis lupus familiaris; conditions: read-out: Stability; method in brief: as §3
[23] = Metabolic stability in cynomolgus monkey plasma assessed as compound remaining at 1 ug/ml after 4 hrs; format: ADME, cell-free, Macaca fascicularis; conditions: read-out: Stability; method in brief: as §3
Homo sapiens [24] = organism: Homo sapiens; test: Metabolic stability in human plasma assessed as compound remaining at 1 ug/ml after 4 hrs
[25] = Metabolic stability in rat plasma assessed as compound remaining at 1 ug/ml after 4 hrs; format: ADME, cell-free; conditions: read-out: Stability; method in brief: as §3
[26] = Metabolic stability in mouse plasma assessed as compound remaining at 1 ug/ml after 4 hrs; format: ADME, cell-free; conditions: read-out: Stability
[27] = Metabolic stability in cynomolgus monkey plasma assessed as compound remaining at 1 ug/ml after 30 mins; format: ADME, cell-free, Macaca fascicularis; conditions: read-out: Stability; method in brief: as §3
Liver [28] = test: AUC (0 to 6 hrs) in ICR mouse liver at 50 mg/kg, po by LC-MS/MS analysis; format: ADME, organism-based; parameters: time < 6 hr, dose 50 mg/kg, route oral; conditions: in vivo
[29] = Cmax in ICR mouse plasma at 50 mg/kg, po by LC-MS/MS analysis; format: ADME, organism-based; parameters: dose 50 mg/kg, route oral
Liver [30] = test: AUC (0 to 24 hrs) in ICR mouse liver at 50 mg/kg, po by LC-MS/MS analysis; format: ADME, organism-based; parameters: time < 24 hr, dose 50 mg/kg, route oral; conditions: in vivo
Plasma = test: Dose normalized AUC in ICR mouse plasma at 50 mg/kg, po by LC-MS/MS analysis; format: ADME, organism-based; parameters: dose 50 mg/kg, route oral; conditions: in vivo
Liver [31] = test: Dose normalized AUC in ICR mouse liver at 50 mg/kg, po by LC-MS/MS analysis; format: ADME, organism-based; parameters: dose 50 mg/kg, route oral; conditions: in vivo

SMILES	remaining at 1 h, 10 µM [2] [%]	remaining at 1 h, 10 µM [6] [%]	remaining at 1 h, 10 µM [7] [%]	remaining at 0.5 h, 1 ug/ml [9] [%]	remaining at 1 h, 10 µM [11] [%]	EC50 (Hepatitis C virus) [nM]	remaining at 1 h, 10 µM [12] [%]	CC50 at 72 h [13] [nM]	remaining at 1 h, 10 µM [14] [%]	remaining at 1 h, 10 µM [15] [%]	remaining at 1 h, 10 µM [18] [%]	remaining at 0.5 h, 1 ug/ml (Homo sapiens [21]) [%]	remaining at 0.5 h, 1 ug/ml [22] [%]	AUC (Liver [28]) [ng·h/g]	Cmax [29] [ng/mL]	AUC (Plasma) [ng·h/mL]	AUC (Liver [31]) [ng·h/g]	also measured
CC(C)OC(=O)[C@H](C)NP(=O)(OC[C@H]1O[C@@H](n2cnc3c(=O)[nH]c(N)nc32)[C@](C)(O)[C@@H]1O)Oc1cccc2ccccc12 (some centres not stated)	41	81	66	14	91	170	68	> 100000	27	65	85							remaining at 1 h, 10 µM [1]: 87%; remaining at 1 h, 10 µM [3]: 28%; remaining at 1 h, 10 µM [4]: 25%; remaining at 1 h, 10 µM [5]: 76%; remaining at 1 h, 10 µM [8]: 0%; remaining at 1 h, 10 µM [10]: 86%; remaining at 1 h, 10 µM [16]: 77%; remaining at 1 h, 10 µM [17]: 48%
C[C@H](NP(=O)(OC[C@H]1O[C@@H](n2cnc3c(=O)[nH]c(N)nc32)[C@](C)(O)[C@@H]1O)Oc1ccc2ccccc2c1)C(=O)OCc1ccccc1 (some centres not stated)	29	33	23	0.7	28	170	27	> 50000	14	24	23							
COC(=O)[C@H](CCSC)NP(=O)(OC[C@H]1O[C@@H](n2cnc3c(=O)[nH]c(N)nc32)[C@](C)(O)[C@@H]1O)Oc1cccc2ccccc12 (some centres not stated)	14	40	56	76	57	280		> 100000	3	42	27							
CC(C)[C@@H](NP(=O)(OC[C@H]1O[C@@H](n2cnc3c(=O)[nH]c(N)nc32)[C@](C)(O)[C@@H]1O)Oc1cccc2ccccc12)C(=O)OCc1ccccc1 (some centres not stated)				51		> 3000		> 100000				70	69					remaining at 0.5 h, 1 ug/ml [19]: 82%; remaining at 4 h, 1 ug/ml [20]: 61%; remaining at 4 h, 1 ug/ml [23]: 80%; remaining at 4 h, 1 ug/ml (Homo sapiens [24]): 82%; remaining at 4 h, 1 ug/ml [25]: 56%; remaining at 4 h, 1 ug/ml [26]: 8%; remaining at 0.5 h, 1 ug/ml [27]: 68%
CC(C)[C@H](NP(=O)(OC[C@H]1O[C@@H](n2cnc3c(=O)[nH]c(N)nc32)[C@](C)(O)[C@@H]1O)Oc1cccc2ccccc12)C(=O)OC1CCCCC1 (some centres not stated)				95		1000		> 100000				97	95	815	185	33	77	AUC (Liver [30]): 3860 ng·h/g
CC(C)[C@H](NP(=O)(OC[C@H]1O[C@@H](n2cnc3c(=O)[nH]c(N)nc32)[C@](C)(O)[C@@H]1O)Oc1cccc2ccccc12)C(=O)OCc1ccccc1Cl (some centres not stated)				69		430		> 100000				77	100	880	518	49	18	
CC(C)[C@H](NP(=O)(OC[C@H]1O[C@@H](n2cnc3c(=O)[nH]c(N)nc32)[C@](C)(O)[C@@H]1O)Oc1cccc2ccccc12)C(=O)OCc1ccc(Cl)cc1 (some centres not stated)				94		620						95	89	920	339	88	18	
COC(=O)[C@H](C)NP(=O)(OC[C@H]1O[C@@H](n2cnc3c(=O)[nH]c(N)nc32)[C@](C)(O)[C@@H]1O)Oc1cccc2ccccc12 (some centres not stated)	40	67	50	1.7	85	210	54	> 50000	20	60	63							
CC(OC(=O)[C@H](C)NP(=O)(OC[C@H]1O[C@@H](n2cnc3c(=O)[nH]c(N)nc32)[C@](C)(O)[C@@H]1O)Oc1cccc2ccccc12)c1ccccc1 (mixture of isomers)				2.2		95		> 100000				86	97					remaining at 0.5 h, 1 ug/ml [19]: 0.7%; remaining at 4 h, 1 ug/ml [20]: 93%; remaining at 4 h, 1 ug/ml [23]: 88%; remaining at 4 h, 1 ug/ml (Homo sapiens [24]): 86%; remaining at 4 h, 1 ug/ml [25]: 0.3%; remaining at 4 h, 1 ug/ml [26]: 0%; remaining at 0.5 h, 1 ug/ml [27]: 100%
